Data reported in ChEMBL document CHEMBL4602675, “The Marine Natural Product Manzamine A Inhibits Cervical Cancer by Targeting the SIX1 Protein” (J Nat Prod, 2020).
Activity calls are given as the source filed them. No cut-off for these calls is given here.

Tests used:
SiHa [1] = assay: Induction of apoptosis in human SiHa cells assessed as early apoptotic cells at 4 uM after 48 hrs by Annexin V-FITC/PI double staining based flow cytometric analysis (reference value: 2.4%); type: functional
[2] = biological target: Casein kinase II subunit alpha (Homo sapiens) (UniProt P68400); assay: Potency index, ratio for inhibition activity of apigenin to test compound for inhibition of CK2alpha in human HeLa cells after 48 hrs by Western blot analysis; type: cell-based
In short: (§1)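 Cells plated at 1 × 10^6 per 100 mm dish and treated next day for 48 h with test compound (2 or 4 μM) or apigenin (10, 20 or 40 μM). RIPA lysates with protease inhibitors; equal protein loaded for SDS-PAGE, then PVDF transfer. Blocked in 5% milk/TBST (3% BSA for CK2α); anti-SIX1 or anti-CK2α 1:500, HRP secondary 1:2000; chemiluminescent detection.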

SiHa [3] = assay: Antiproliferative activity against human SiHa cells assessed as reduction in cell viability after 72 hrs by CellTiter-Glo assay; type: functional, cell-based
In short: (§2)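 ATP-based luminescent viability readout. Cells were grown in DMEM with 10% FBS, 2 mM L-glutamine and penicillin-streptomycin at 37 °C, 5% CO2. 2 × 10^4 cells/well were seeded, then exposed the next day to 0–40 μM for 24, 48 or 72 h. % viability = 100 × treated/control. IC50 was fitted from a sigmoid dose-response curve. Run at least three times in quadruplicate; mean ± SEM.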

HeLa [4] = assay: Induction of apoptosis in human HeLa cells assessed as viable cells at 4 uM after 24 hrs by Annexin V-FITC/PI double staining based flow cytometric analysis (reference value: 85.2%); type: functional; conditions: read-out: Activity
[5] = biological target: T1, Protein E7 (Human papillomavirus 16) (UniProt P03129); assay: Inhibition of Human papillomavirus type16 derived E7 in human SiHa cells assessed as decrease in phosphorylation of Rb at 2 to 4 uM after 48 hrs by Western blot analysis; type: cell-based
T1 sequence (whole entry): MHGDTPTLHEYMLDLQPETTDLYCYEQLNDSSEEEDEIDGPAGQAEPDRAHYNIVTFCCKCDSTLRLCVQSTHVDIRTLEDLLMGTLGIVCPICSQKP
In short: (§3)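 Cells were seeded at 1 × 10^6 per 100 mm dish and treated next day with 2 or 4 μM for 48 h. They were trypsinised, PBS-washed and lysed in RIPA with protease inhibitors. Equal protein was run on SDS-PAGE and transferred to PVDF. Primary antibodies were used at 1:500, with BSA 3% for blocking and antibodies for CK2α, Rb and pRb, otherwise 5% milk in TBST. HRP secondary at 1:2000, chemiluminescence detection.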

HeLa [6] = assay: Cell cycle arrest in human HeLa cells assessed as accumulation at G0/G1 phase at 4 uM after 72 hrs by propidium iodide staining based flow cytometric analysis (reference value: 76.4%); type: functional
In short: (§4)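 Cells in DMEM/10% FBS at 37 °C, 5% CO2 were given 4 μM for 24, 48 or 72 h, with DMSO as control. After trypsinization they were fixed in chilled 70% ethanol on ice for 30 min, treated with RNase A (1 mg/mL) for 30 min at room temperature, and stained with PI (20 μg/mL). At least 10 000 events were read by flow cytometry to give sub-G1, G0/G1, S and G2/M fractions; mean ± SEM.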

Ca-Ski [7] = assay: Antiproliferative activity against human CaSki cells assessed as reduction in cell viability after 24 hrs by CellTiter-Glo assay; type: functional, cell-based; in short: as §2
HeLa [8] = assay: Cell cycle arrest in human HeLa cells assessed as accumulation at G2/M phase at 4 uM after 48 hrs by propidium iodide staining based flow cytometric analysis (reference value: 16.2%); type: functional
C-33-A = assay: Cell cycle arrest in human C33A cells assessed as accumulation at G0/G1 phase at 4 uM after 48 hrs by propidium iodide staining based flow cytometric analysis (reference value: 54.6%); type: functional; in short: as §4
Ca-Ski [9] = assay: Induction of apoptosis in human CaSki cells assessed as late apoptotic cells at 4 uM after 48 hrs by Annexin V-FITC/PI double staining based flow cytometric analysis (reference value: 9.1%); type: functional
HeLa [10] = assay: Inhibition of colony formation in human HeLa cells at 2 to 4 uM afer 1 week by crystal violet staining based assay; type: functional, cell-based
In short: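 Cells were grown in DMEM with 10% FBS, seeded at 1 × 10^3 cells/ml in six-well plates, incubated overnight, then exposed to 2 or 4 μM at 37 °C under 5% CO2 for one week. Colonies were fixed with 4% paraformaldehyde, stained with 0.5% crystal violet and photographed.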

Ca-Ski [11] = assay: Cell cycle arrest in human CaSki cells assessed as accumulation at G2/M phase at 4 uM after 72 hrs by propidium iodide staining based flow cytometric analysis (reference value: 15.2%); type: functional
[12] = biological target: Casein kinase II subunit alpha (Homo sapiens) (UniProt P68400); assay: Inhibition of CK2alpha in human C33A cells at 2 to 4 uM after 48 hrs by Western blot analysis; type: cell-based; conditions: C-33-A; in short: as §3
SiHa [13] = assay: Cell cycle arrest in human SiHa cells assessed as accumulation at G2/M phase at 4 uM after 48 hrs by propidium iodide staining based flow cytometric analysis (reference value: 14.7%); type: functional
In short: (§5)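 Cells in DMEM with 10% FBS, 2 mM L-glutamine, pen-strep, 37 °C, 5% CO2; seeded and left overnight, then treated at 4 μM with DMSO as control. Harvested by trypsin at 24, 48 or 72 h, fixed in chilled 70% ethanol 30 min on ice, RNase A (1 mg/mL) 30 min at room temperature, PI (20 μg/mL). Flow cytometry, ≥10 000 events, G0/G1, S, G2/M fractions; mean ± SEM.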

Ca-Ski [14] = assay: Cell cycle arrest in human CaSki cells assessed as increase in accumulation at G0/G1 phase at 4 uM incubated for 48 hrs by propidium iodide staining based flow cytometric analysis; type: functional; in short: as §4
Ca-Ski [15] = assay: Induction of apoptosis in human CaSki cells assessed as viable cells at 4 uM after 48 hrs by Annexin V-FITC/PI double staining based flow cytometric analysis (reference value: 81.6%); type: functional; conditions: read-out: Activity
SiHa [16] = assay: Cell cycle arrest in human SiHa cells assessed as increase in accumulation at G0/G1 phase at 4 uM incubated for 24 hrs by propidium iodide staining based flow cytometric analysis; type: functional; in short: as §5
[17] = biological target: Protein E6 (Human papillomavirus 16) (UniProt P03126); assay: Inhibition of Human papillomavirus type16 derived E6 in human SiHa cells assessed as increase in p21 protein expression at 2 to 4 uM after 48 hrs by Western blot analysis; type: cell-based; in short: as §3
[18] = biological target: Casein kinase II subunit alpha (Homo sapiens) (UniProt P68400); assay: Potency index, ratio for inhibition activity of apigenin to test compound for inhibition of CK2alpha in human SiHa cells after 48 hrs by Western blot analysis; type: cell-based; in short: as §1
[19] = biological target: Protein E6 (Human papillomavirus 16) (UniProt P03126); assay: Inhibition of Human papillomavirus type16 derived E6 in human CaSki cells assessed as increase in p21 protein expression at 2 to 4 uM after 48 hrs by Western blot analysis; type: cell-based; conditions: Ca-Ski; in short: as §3
[20] = biological target: T1, Protein E7 (Human papillomavirus 16); assay: Inhibition of Human papillomavirus type16 derived E7 in human SiHa cells assessed as decrease in cyclin-D1 protein expression at 2 to 4 uM after 48 hrs by Western blot analysis; type: cell-based; in short: as §3
[21] = biological target: Protein E6 (human papillomavirus 18) (UniProt P06463); assay: Inhibition of Human papillomavirus type18 derived E6 in human HeLa cells assessed as increase in p53 protein expression at 2 to 4 uM after 48 hrs by Western blot analysis; type: cell-based; in short: as §3
Chain of Protein E6 (human papillomavirus 18) (P06463 whole entry): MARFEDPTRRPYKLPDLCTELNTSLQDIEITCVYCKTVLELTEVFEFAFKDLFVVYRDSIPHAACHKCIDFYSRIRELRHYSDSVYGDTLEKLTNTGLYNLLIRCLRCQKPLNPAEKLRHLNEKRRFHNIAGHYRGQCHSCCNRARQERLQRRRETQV

Chain of Casein kinase II subunit alpha (Homo sapiens) (P68400 whole entry, looked up): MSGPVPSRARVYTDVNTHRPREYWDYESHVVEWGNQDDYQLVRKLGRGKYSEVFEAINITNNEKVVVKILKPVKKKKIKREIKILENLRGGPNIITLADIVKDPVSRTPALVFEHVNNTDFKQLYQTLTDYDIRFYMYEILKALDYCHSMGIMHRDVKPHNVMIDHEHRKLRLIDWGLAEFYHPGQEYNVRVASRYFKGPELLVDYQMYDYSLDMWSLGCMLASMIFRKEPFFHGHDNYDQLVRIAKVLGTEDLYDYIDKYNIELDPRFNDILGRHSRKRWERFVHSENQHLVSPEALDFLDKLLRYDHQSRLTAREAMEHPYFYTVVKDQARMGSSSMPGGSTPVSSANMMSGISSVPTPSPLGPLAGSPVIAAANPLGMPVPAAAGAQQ
Chain of Protein E6 (Human papillomavirus 16) (P03126 whole entry): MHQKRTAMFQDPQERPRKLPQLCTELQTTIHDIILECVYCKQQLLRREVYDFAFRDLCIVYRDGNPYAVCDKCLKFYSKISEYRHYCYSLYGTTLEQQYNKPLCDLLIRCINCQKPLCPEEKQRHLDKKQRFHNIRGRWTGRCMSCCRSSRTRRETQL

O[C@]12C=C(c3nccc4c3[nH]c3ccccc34)[C@@H]3CCN(CCCC/C=C\CC1)C[C@@]31C[C@@H]3/C=C\CCCCN3[C@H]12 [MANZAMINE A] was tested, and the Activity (SiHa [1]) was 27%, the Ratio [2] was 10 and the IC50 (SiHa [3]) was 4.1 µM. The viability at 4 µM (HeLa [4]) was 81.7%, the inhibition [5] was “Active” and the Activity (HeLa [6]) was 49.1%. For the same compound, the IC50 (Ca-Ski [7]) was 33.6 µM, the Activity (HeLa [8]) was 20.8% and the Activity (C-33-A) was 44.2%. The Activity (Ca-Ski [9]) was 7.8%, the inhibition (HeLa [10]) was “Active” and the Activity (Ca-Ski [11]) was 10.2%. The inhibition [12] was “Active”, the Activity (SiHa [13]) was 8.2% and the “fold change (FC)” value (Ca-Ski [14]) was 1.5. For the same compound, the viability at 4 µM (Ca-Ski [15]) was 76.9%, the “fold change (FC)” value (SiHa [16]) was 1.2 and the inhibition [17] was “Active”. For the same compound, the Ratio [18] was 10, the inhibition [19] was “Active” and the inhibition [20] was “Active”. For the same compound, the inhibition [21] was “Active”.
